V1R ag counter: activates human V1a receptor in oxytocin agonist counter-screen; CHO-V1R cells, Fluo-8 calcium fluorescence, agonist mode; 0% DMSO, 100% 3 nM vasopressin; activation, % at 3 µM; 0.25% of 320,000 active; AID 2797;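 active = activation above the mean activation of all tested compounds plus 3 SD, per screening run, cut at about 20% in these data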;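 also: signal is peak over basal fluorescence ratio across a 100 second FLIPR read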
OXTR potentiate: potentiators of human oxytocin receptor; P30559; CHO-OTR cells, Fluo-8 calcium fluorescence, potentiator mode; 0% = oxytocin EC15, 100% = EC100; activation, % at 3 µM; 0.061% of 320,000 active; AID 2445;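 active = activation above that plate's cutoff, the mean activation of tested compounds plus 3 SD, cut at about 6.6% in these data, passing the limit was not always enough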;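 also: 100% uses oxytocin at 75 nM as the full agonist control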
Target sequence (P30559 whole entry, looked up): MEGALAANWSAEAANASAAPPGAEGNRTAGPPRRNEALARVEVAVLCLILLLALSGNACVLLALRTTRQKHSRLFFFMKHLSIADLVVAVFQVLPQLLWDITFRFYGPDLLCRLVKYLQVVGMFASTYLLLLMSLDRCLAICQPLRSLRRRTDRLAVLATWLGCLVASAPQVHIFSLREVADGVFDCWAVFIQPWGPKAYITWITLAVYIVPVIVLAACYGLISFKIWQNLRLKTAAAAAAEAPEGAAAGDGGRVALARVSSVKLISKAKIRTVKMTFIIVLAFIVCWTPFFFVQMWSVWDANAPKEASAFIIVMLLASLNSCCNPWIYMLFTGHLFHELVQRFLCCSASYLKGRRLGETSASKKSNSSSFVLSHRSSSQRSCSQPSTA
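Assay system: CHO-OTR cells, human receptor / Also added: oxytocin at about EC15, sub-maximal agonist stimulus / Dosing: single dose, 3.0 µM nominal final compound concentration / Incubation: 6 min pre-incubation, 100 s read / Technique: Fluo-8 calcium dye fluorescence / Read-out: % activation vs EC15 and EC100 oxytocin / Benchmarks: EC15 oxytocin low, 75 nM oxytocin high / Replicates: singlicate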
TRPML3 ag: human mucolipin-3 channel agonism; HEK293 TRPML3-YFP, Fluo-8 calcium fluorescence; 100% = the carbachol control signal; activation, % at 3 µM; 0.29% of 220,000 active; AID 1448;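 active = activation above its plate's cutoff, the mean activation of the plate's test wells plus 3 SD, cut at about 12% in these data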;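 also: 0% = DMSO only wells and 100% = carbachol wells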
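Material: HEK293 cells stably carrying human TRPML3-YFP; compound dosing: single dose, 3 µM final nominal compound, 0.3% DMSO final; incubation: 1-h 37 °C dye load, 5-s basal, 120-s post-compound reads; technique: Fluo-8 intracellular calcium fluorescence, excitation 470-495 nm, emission 515-575 nm; read-out basis: percent activation from peak-to-basal fluorescence ratio, scaled between DMSO and carbachol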
OXTR ag: agonists of human oxytocin receptor; CHO-OTR cells, Fluo-8 calcium fluorescence; normalized: DMSO 0%, oxytocin 100%; 0.32% of 320,000 active; activation, % at 3 µM; AID 2435; P30559;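 active = activation above the mean of all tested compounds plus 3 SD, cutoff set per screening run, cut at about 20% in these data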;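 also: peak over basal fluorescence ratio from a 100 s FLIPR kinetic read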
TRPN1 ag: agonists of zebrafish TRPN1 channel. HEK293 zebrafish TRPN1-YFP, Fluo-8 calcium fluorescence; 100% = response to 87 µM carbachol. activation, % at 3 µM. 0.18% of 220,000 active;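 active = activation above its plate's cutoff, the mean activation of test wells on that plate plus 3 SD, cut at about 19% in these data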;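 also: 0% = DMSO alone and 100% = 87 µM carbachol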
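Material: zebrafish TRPN1-YFP in HEK293 cells. Doses: one dose of 3 µM, 0.3% DMSO. Incubation: dye 1 h 37 °C plus 30 min RT. Measured by: intracellular calcium fluorescence with Fluo-8.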
OXTR ag confirm: human OXTR agonism, confirmation; shares compounds with OXTR ag; CHO-OTR cells, Fluo-8 calcium fluorescence, agonist; activation, % at 3 µM; 20% of 390 active; AID 434963;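 active = mean activation above about 20% derived from the earlier single-dose screen, limit read from the data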;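 also: peak over minimum fluorescence ratio per well during a 100 second FLIPR read; 0% = DMSO alone and 100% = oxytocin high control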
V1aR counter 3x: counter-screen for oxytocin receptor agonists: V1a receptor agonists | activation, % at 3 µM | 10% of 390 active | AID 434991 | shares compounds with OXTR ag | CHO-V1R cells, Fluo-8 calcium fluorescence, agonist;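 active = mean activation over triplicate exceeds the hit threshold set in the earlier primary screen, cut at about 20% in these data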;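 also: peak over basal fluorescence ratio within a 100 second read; 0% = DMSO alone and 100% = 3 nM vasopressin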
Numbers without * were called inactive; . = not tested or not shown; ! = not confirmed by another sample. Sampled rows, rich in hits. Any-hit rate of the full collection: about 0.55%.

SMILES	V1R ag counter	OXTR potentiate	TRPML3 ag	OXTR ag	TRPN1 ag	OXTR ag confirm	V1aR counter 3x
COc1cc(Cl)ccc1OCc1cc(C(=O)N(C)CCc2cnn(C)c2)no1	4	-8	.	3	.	.	.
COc1ccc(NS(=O)(=O)c2ccc(C(=O)N3CCN(c4ccc(F)cc4)CC3)cc2)cc1	16	-14	.	22*	.	16	15
O=C(O)c1ccc2c(c1)OCCCO2	0	-3	0	0	2	.	.
Fc1ccc([C@@H]2CCNC[C@H]2COc2ccc3c(c2)OCO3)cc1	13	-10	1	23*!	0	11	7
Cc1cccc(OCC(=O)Nc2ccncc2)c1C	14	-25	.	20*	.	10	9
Nc1nc2ccccc2n1CCOc1ccc(Br)cc1	7	-15	.	21*	.	1	0
COc1ccccc1OCC(=O)Nc1ccncc1	2	3	.	4	.	.	.
CCCCCc1ccc(OCCCC[n+]2ccccc2)c(CCCCC)c1	18	-7	0	9	-2	.	.
Fc1ccc2[nH]c3c(NCc4ccccc4)ncnc3c2c1	7	-21	.	24*	.	17	13
CN(C(=O)c1cc2ccccc2o1)c1c(N)n(Cc2ccccc2)c(=O)[nH]c1=O	2	-2	.	1	.	.	.
CC(=O)Nc1ccc(NC(=O)C(C)OC(=O)/C(C#N)=C/c2ccc(N(C)C)cc2)cc1 (stereo not drawn)	16	-23	.	20*	.	13	13
CCOC(=O)c1ccc(NC(=S)N2CCSC2c2ccc(OC)cc2)cc1 (stereo not drawn)	18	-21	2	32*	5	37*	31*
COc1ccc(C2SCCN2C(=S)Nc2cccc(Cl)c2)cc1 (stereo not drawn)	14	-21	1	23*	2	30*	18
O=C(COC(=O)CCN1C(=O)C2CC=CCC2C1=O)Nc1ccc([N+](=O)[O-])cc1 (stereo not drawn)	3	-7	.	4	.	.	.
CCc1ccc(Nc2n[n+](-c3ccccc3)c(-c3ccc(N(CC)CC)cc3)s2)cc1	17	-18	.	40*	.	71*	101*
CCOc1cc(CNCCO)cc(Br)c1OCc1ccc(Cl)cc1Cl	4	-18	2	21*	1	15	1
O=C(N/N=C/c1sc2ccccc2c1O)c1ccccc1	11	-15	6	21*	6	30*	48*
Cc1csc(=O)n1CC(=O)OCC(=O)NC(C)c1ccc(F)cc1 (stereo not drawn)	0	-7	.	0	.	.	.
C#CCN1C(=O)S/C(=C/C=C/c2ccc(N(C)C)cc2)C1=O	24*	-12	4	35*	10	.	.
CCOC(=O)CC1C(=O)NCCN1C(=O)c1cc2c(=O)n3cccc(C)c3nc2s1 (stereo not drawn)	1	-5	0	-1	1	.	.
CCS(=O)(=O)c1ccc(O)c(NC(=O)NC2CCCCC2)c1	0	-2	1	1	1	.	.
CCN(CC)CCNc1ncnc2c1[nH]c1ccc(OC)cc12	-1	1	0	0	2	.	.
CCOCCn1c2ccccc2c2nc3ccccc3nc21	0	-10	.	-1	.	.	.
CC(C)NC(=O)NC(=O)COc1c(F)c(F)cc(F)c1F	-1	-10	17*	-1	0	.	.
Cn1cccc1P(=O)(c1cccn1C)c1cccn1C	0	-13	0	31*	0	1	1
SMILES	V1R ag counter	OXTR potentiate	TRPML3 ag	OXTR ag	TRPN1 ag	OXTR ag confirm	V1aR counter 3x
CC(OC(=O)/C(C#N)=C/c1ccc(N(C)C)cc1)C(=O)N(C)c1ccccc1 (stereo not drawn)	16	-21	.	11	.	.	.
COC(=O)c1ccc(NC(=O)Nc2ccc(F)cc2F)cc1	7	-2	5	3	7	.	.
O=C(Nc1cccc(F)c1)Nc1cccc(Cl)c1	13	-25	.	20*	.	5	6
COc1ccc(Cl)cc1NC(=O)NCC1CCN(Cc2cc(C)ccc2C)CC1	18	-19	.	21*	.	6	4
O=c1c2cc(NC(=S)NCCCN3CCC(Cc4ccccc4)CC3)ccc2nc2n1CCCCC2	14	-27	5	20*	6	16	14
Cc1cc(N2CCCCC2)nc(NCc2ccccc2)n1	15	-21	6	25*	47*	11	13
CC(CCc1ccccc1)NCc1cccc2ccccc12 (stereo not drawn)	8	-13	.	8	.	.	.
COc1ccc(C2NCCc3c2[nH]c2ccccc32)cc1COc1ccc(F)cc1 (stereo not drawn)	8	-19	1	24*	3	24*	3
COc1ccc(N2CCN(CCNC(=O)Nc3ccc(C)c(Cl)c3)CC2)cc1	12	-19	.	18	.	.	.
Cc1cc2nc(/C(C#N)=C\c3ccc(-c4ccccc4C(=O)O)o3)[nH]c2cc1C	9	-5	.	7	.	.	.
CN(C)c1cccc(C(=O)NNC(=O)/C=C/c2cccs2)c1	0	-1	.	-1	.	.	.
CC(C)c1c(C(=O)N/N=C/c2ccoc2)nnn1-c1nonc1N	1	-10	.	3	.	.	.
CNc1nc2cc([N+](=O)[O-])c([N+](=O)[O-])cc2nc1NC	11	-11	9	26*	27*	23*	16
Brc1ccc(CN2CCN(Cc3c[nH]c4ccccc34)CC2)cc1	7	-18	.	20*	.	8	4
CCOc1ccc(CN(C)c2ccc(S(=O)(=O)N3CCN(C)CC3)cc2[N+](=O)[O-])cc1OC	12	-12	.	22*	.	10	9
O=C(Nc1nc(-c2ccccn2)cs1)C1CC(=O)N(c2ccc3c(c2)OCCO3)C1 (stereo not drawn)	3	-5	1	1	2	.	.
CN(C)/C=N/NC(=O)c1ccccc1Cl	0	8	1	0	1	.	.
COc1ccc(C(=O)/C=C/c2ccccc2)c(OC)c1	-2	-6	0	-2	-1	.	.
CCCCOc1ccc(C(=O)NNC(=O)c2cnccn2)cc1OC	-1	-4	.	1	.	.	.

Assay outcomes (PubChem BioAssay)
